Converted amounts (≈) assume the structure as drawn. The source made the active and inactive calls. The calls are words filed in the database; no cut-off is given here.
Experiments:
Escherichia coli [1] = experiment: Antibacterial activity against Escherichia coli J53; assay type: functional
Bacillus anthracis = experiment: Antibacterial activity against Bacillus anthracis Sterne; assay type: functional
Enterococcus faecalis [2] = experiment: Antibacterial activity against vancomycin-resistant Enterococcus faecalis 51299; assay type: functional
In short: (§1)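 Broth microdilution per CLSI with modified incubation. Log-phase cultures in cation-adjusted Mueller-Hinton broth, seeded at 1 x 10^5 CFU/ml. Compounds from DMSO stocks, 1% DMSO final. Incubated 37°C, 16 to 20 h, shaken. Growth read as OD600. MIC is the lowest concentration with no apparent growth. Run in quadruplicate; highest value reported.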

Streptococcus pyogenes = experiment: Antibacterial activity against Streptococcus pyogenes 12344; assay type: functional
Staphylococcus aureus [3] = experiment: Antibacterial activity against methicillin-resistant Staphylococcus aureus B42876; assay type: functional; in short: as §1
[4] = Inhibition of calf thymus DNA polymerase alpha; set-up: species or system Bos taurus
In short: (§2)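 Calf thymus pol alpha or human pol gamma, 0.025 to 0.06 U, added to compound dilutions in reaction mixture; 25 min at 37°C; stopped with ice-cold 10% TCA/10 mM pyrophosphate; precipitated [3H]DNA collected on filters and counted. Ki values for dGTP-competitive inhibitors obtained by truncated assay lacking dGTP.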

[5] = Cytotoxicity against human MRC5 cells; assay type: cell-based
In short: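 MRC-5 human diploid fibroblasts, 4 x 10^3 cells per well, exposed to compound from DMSO stock (final 1%) in minimal essential medium with 10% fetal calf serum for 72 h at 37°C beside a DMSO-only control.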

Enterococcus faecalis [6] = experiment: Antibacterial activity against Enterococcus faecalis 29212; assay type: functional; in short: as §1
Bacillus subtilis [7] = experiment: Inhibition of DNA synthesis in Bacillus subtilis BD54; assay type: functional, organism-based
In short: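 B. subtilis BD54 grown to log phase in C plus 50 medium; compound in DMSO added with [8-3H]adenine at time zero, at 5x or 1x MIC; samples over time. DNA = alkali-insensitive TCA-insoluble label; RNA = total TCA-insoluble minus DNA. Effect judged against diluent-control incorporation.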

Streptococcus pneumoniae [8] = experiment: Antibacterial activity against penicillin-resistant Streptococcus pneumoniae 700671; assay type: functional
In short: (§3)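 Streptococci tested by CLSI broth microdilution in Mueller-Hinton broth with 5% defibrinated horse blood, log-phase inoculum at 1 x 10^5 CFU/ml. Incubated 37°C with shaking, 16 to 20 h, in 5% humidified CO2. Compounds at 1% DMSO final. MIC is the lowest concentration without growth by OD600. Quadruplicate; highest MIC reported.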

Streptococcus pneumoniae [9] = experiment: Antibacterial activity against Streptococcus pneumoniae 49619; assay type: functional; in short: as §3
Enterococcus faecalis [10] = experiment: Antibacterial activity against vancomycin-resistant Enterococcus faecalis 700802; assay type: functional; in short: as §1
[11] = system: Stenotrophomonas maltophilia; experiment: Antibacterial activity against Stenotrophomonas maltophilia 13637; assay type: functional
Staphylococcus aureus [12] = experiment: Antibacterial activity against methicillin-resistant Staphylococcus aureus 1123; assay type: functional; in short: as §1
Klebsiella pneumoniae = experiment: Antibacterial activity against Klebsiella pneumoniae 5657; assay type: functional
Streptococcus pneumoniae [13] = experiment: Antibacterial activity against penicillin-resistant Streptococcus pneumoniae 700673; assay type: functional; in short: as §3
Streptococcus pneumoniae [14] = experiment: Antibacterial activity against penicillin-resistant Streptococcus pneumoniae 700677; assay type: functional; in short: as §3
Bacillus subtilis [15] = experiment: Antibacterial activity against Bacillus subtilis BD54; assay type: functional
[16] = molecular target: T1, DNA polymerase subunit gamma-1 (Homo sapiens, UniProt P54098); experiment: Inhibition of human DNA polymerase gamma; in short: as §2
T1 sequence (P54098 whole entry): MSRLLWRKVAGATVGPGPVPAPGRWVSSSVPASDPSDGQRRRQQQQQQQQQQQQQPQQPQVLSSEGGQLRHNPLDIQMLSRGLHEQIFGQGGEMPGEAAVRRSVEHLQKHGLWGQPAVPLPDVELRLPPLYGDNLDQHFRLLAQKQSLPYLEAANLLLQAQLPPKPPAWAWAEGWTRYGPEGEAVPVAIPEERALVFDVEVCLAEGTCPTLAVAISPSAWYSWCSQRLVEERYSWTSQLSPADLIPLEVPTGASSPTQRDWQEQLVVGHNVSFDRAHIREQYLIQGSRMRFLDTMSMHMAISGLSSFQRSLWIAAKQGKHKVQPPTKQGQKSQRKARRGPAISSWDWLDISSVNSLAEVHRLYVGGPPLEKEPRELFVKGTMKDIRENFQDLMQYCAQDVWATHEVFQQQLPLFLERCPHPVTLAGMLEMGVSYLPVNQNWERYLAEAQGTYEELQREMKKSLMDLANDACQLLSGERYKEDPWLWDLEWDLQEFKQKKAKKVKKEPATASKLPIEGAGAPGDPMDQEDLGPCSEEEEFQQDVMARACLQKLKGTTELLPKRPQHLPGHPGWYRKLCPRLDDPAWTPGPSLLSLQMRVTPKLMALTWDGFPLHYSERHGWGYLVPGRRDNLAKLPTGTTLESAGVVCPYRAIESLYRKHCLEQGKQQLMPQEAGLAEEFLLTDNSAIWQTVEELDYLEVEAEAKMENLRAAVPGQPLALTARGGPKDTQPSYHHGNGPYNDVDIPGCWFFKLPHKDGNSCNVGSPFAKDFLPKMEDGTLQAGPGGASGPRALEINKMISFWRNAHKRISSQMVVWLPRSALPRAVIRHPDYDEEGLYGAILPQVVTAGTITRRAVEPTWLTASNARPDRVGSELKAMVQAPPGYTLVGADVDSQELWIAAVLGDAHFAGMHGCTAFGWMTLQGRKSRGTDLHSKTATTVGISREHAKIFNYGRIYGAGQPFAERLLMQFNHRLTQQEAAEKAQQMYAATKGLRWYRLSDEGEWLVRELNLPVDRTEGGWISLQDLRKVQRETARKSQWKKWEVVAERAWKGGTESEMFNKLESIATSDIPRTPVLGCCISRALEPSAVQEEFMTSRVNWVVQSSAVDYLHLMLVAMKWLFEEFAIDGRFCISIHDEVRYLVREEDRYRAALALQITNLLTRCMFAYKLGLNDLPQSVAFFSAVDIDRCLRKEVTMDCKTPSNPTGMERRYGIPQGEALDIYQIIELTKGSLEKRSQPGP

Streptococcus pneumoniae [17] = experiment: Antibacterial activity against penicillin-resistant Streptococcus pneumoniae 700670; assay type: functional; in short: as §3
Bacillus cereus [18] = experiment: Antibacterial activity against Bacillus cereus 4342; assay type: functional
Enterococcus faecium [19] = experiment: Antibacterial activity against vancomycin-resistant Enterococcus faecium B42762; assay type: functional; in short: as §1
Escherichia coli [20] = experiment: Antibacterial activity against ciprofloxacin-resistant Escherichia coli XL1-Blue; assay type: functional; in short: as §1
Staphylococcus aureus [21] = experiment: Antibacterial activity against methicillin-resistant Staphylococcus aureus 1132; assay type: functional; in short: as §1
Staphylococcus aureus [22] = experiment: Antibacterial activity against methicillin-resistant Staphylococcus aureus 1094; assay type: functional; in short: as §1
Staphylococcus aureus [23] = experiment: Antibacterial activity against Staphylococcus aureus Smith in presence of 10% FCS; assay type: functional
Enterococcus faecium [24] = experiment: Antibacterial activity against vancomycin-resistant Enterococcus faecium 1644; assay type: functional; in short: as §1
[25] = Inhibition of Bacillus subtilis DNA polymerase 3E
In short: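 Recombinant B. subtilis pol IIIE. Serial compound dilutions in DMSO; 30 mM Tris pH 7.5, 10 mM Mg acetate, 4 mM DTT, 20% glycerol, 25 µM each dATP/dCTP/dGTP, 10 µM [3H]dTTP, 0.4 mg/ml activated calf thymus DNA; 0.025 to 0.06 U enzyme, 10 min at 30°C. TCA-precipitated, filter-collected label counted by scintillation.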

[26] = Therapeutic index, CC50 for MRC5 cells/MIC for Staphylococcus aureus Smith; assay type: cell-based; settings: human
Staphylococcus aureus [27] = experiment: Antibacterial activity against HB-EMAU-resistant Staphylococcus aureus Smith; assay type: functional; in short: as §1
Staphylococcus aureus [28] = experiment: Antibacterial activity against Staphylococcus aureus 25923; assay type: functional; in short: as §1
[29] = Inhibition of Bacillus subtilis topoisomerase 4
Enterococcus faecium [30] = experiment: Antibacterial activity against Enterococcus faecium 19434; assay type: functional; in short: as §1
Staphylococcus aureus [31] = experiment: Antibacterial activity against ciprofloxacin-resistant Staphylococcus aureus Smith; assay type: functional; in short: as §1
Bacillus thuringiensis [32] = experiment: Antibacterial activity against Bacillus thuringiensis 33679; assay type: functional
Staphylococcus aureus [33] = experiment: Antibacterial activity against HB-EMAU-resistant and ciprofloxacin-resistant Staphylococcus aureus Smith; assay type: functional; in short: as §1
Staphylococcus aureus [34] = experiment: Antibacterial activity against mupirocin-sensitive Staphylococcus aureus 2529; assay type: functional
Bacillus thuringiensis [35] = experiment: Antibacterial activity against Bacillus thuringiensis 10792; assay type: functional
Pseudomonas aeruginosa = experiment: Antibacterial activity against Pseudomonas aeruginosa 27853; assay type: functional
[36] = Inhibition of Bacillus subtilis gyrase
Enterococcus faecium [37] = experiment: Antibacterial activity against vancomycin and linezolid-resistant Enterococcus faecium F118; assay type: functional; in short: as §1
Staphylococcus aureus [38] = experiment: Antibacterial activity against Staphylococcus aureus Smith 13709; assay type: functional; in short: as §1
Staphylococcus aureus [39] = experiment: Antibacterial activity against mupirocin-resistant Staphylococcus aureus 777; assay type: functional; in short: as §1
Streptococcus pneumoniae [40] = experiment: Antibacterial activity against penicillin-resistant Streptococcus pneumoniae 700674; assay type: functional; in short: as §3
Enterococcus faecalis [41] = experiment: Antibacterial activity against vancomycin-resistant Enterococcus faecalis 51575; assay type: functional; in short: as §1
Staphylococcus aureus [42] = experiment: Antibacterial activity against Staphylococcus aureus 1081; assay type: functional; in short: as §1
Bacillus cereus [43] = experiment: Antibacterial activity against Bacillus cereus 6464; assay type: functional

CCc1cc(Nc2cc(=O)n(CCCCN3CCN(c4c(F)cc5c(=O)c(C(=O)O)cn(C6CC6)c5c4F)CC3C)c(=O)[nH]2)ccc1C (configuration not stated)
MIC (Escherichia coli [1]): 2.5 µg/mL (≈ 3.77 µM)
MIC (Bacillus anthracis): 0.156 µg/mL (≈ 0.235 µM)
MIC (Enterococcus faecalis [2]): 1.25 µg/mL (≈ 1.89 µM)
MIC (Streptococcus pyogenes): 0.313 µg/mL (≈ 0.472 µM)
MIC (Staphylococcus aureus [3]): 2.5 µg/mL (≈ 3.77 µM)
Ki [4]: > 482 µM
CC50 [5]: > 80 µg/mL
MIC (Enterococcus faecalis [6]): 1.25 µg/mL (≈ 1.89 µM)
Activity (Bacillus subtilis [7]): Active
MIC (Streptococcus pneumoniae [8]): 0.313 µg/mL (≈ 0.472 µM)
MIC (Streptococcus pneumoniae [9]): 0.625 µg/mL (≈ 0.943 µM)
MIC (Enterococcus faecalis [10]): 1.25 µg/mL (≈ 1.89 µM)
MIC [11]: 10 µg/mL (≈ 15.1 µM)
MIC (Staphylococcus aureus [12]): 1.25 µg/mL (≈ 1.89 µM)
MIC (Klebsiella pneumoniae): 20 µg/mL (≈ 30.2 µM)
MIC (Streptococcus pneumoniae [13]): 0.313 µg/mL (≈ 0.472 µM)
MIC (Streptococcus pneumoniae [14]): 0.313 µg/mL (≈ 0.472 µM)
MIC (Bacillus subtilis [15]): 0.156 µg/mL (≈ 0.235 µM)
Ki [16]: 684 µM
MIC (Streptococcus pneumoniae [17]): 0.625 µg/mL (≈ 0.943 µM)
MIC (Bacillus cereus [18]): 0.156 µg/mL (≈ 0.235 µM)
MIC (Enterococcus faecium [19]): 1.25 µg/mL (≈ 1.89 µM)
MIC (Escherichia coli [20]): 1.25 µg/mL (≈ 1.89 µM)
MIC (Staphylococcus aureus [21]): 0.625 µg/mL (≈ 0.943 µM)
MIC (Staphylococcus aureus [22]): 1.25 µg/mL (≈ 1.89 µM)
MIC (Staphylococcus aureus [23]): 0.625 µg/mL
MIC (Enterococcus faecium [24]): 1.25 µg/mL (≈ 1.89 µM)
Ki [25]: > 482 µM
selectivity ratio [26]: > 128
MIC (Staphylococcus aureus [27]): 0.625 µg/mL (≈ 0.943 µM)
MIC (Staphylococcus aureus [28]): 0.625 µg/mL (≈ 0.943 µM)
IC50 [29]: 43.6 µM
MIC (Enterococcus faecium [30]): 2.5 µg/mL (≈ 3.77 µM)
MIC (Staphylococcus aureus [31]): 1.25 µg/mL (≈ 1.89 µM)
MIC (Bacillus thuringiensis [32]): 0.156 µg/mL (≈ 0.235 µM)
MIC (Staphylococcus aureus [33]): 20 µg/mL (≈ 30.2 µM)
MIC (Staphylococcus aureus [34]): 5 µg/mL (≈ 7.54 µM)
MIC (Bacillus thuringiensis [35]): 0.156 µg/mL (≈ 0.235 µM)
MIC (Pseudomonas aeruginosa): > 80 µg/mL
IC50 [36]: 31 µM
MIC (Enterococcus faecium [37]): 1.25 µg/mL (≈ 1.89 µM)
MIC (Staphylococcus aureus [38]): 0.313 µg/mL (≈ 0.472 µM)
MIC (Staphylococcus aureus [39]): 2.5 µg/mL (≈ 3.77 µM)
MIC (Streptococcus pneumoniae [40]): 0.625 µg/mL (≈ 0.943 µM)
MIC (Enterococcus faecalis [41]): 1.25 µg/mL (≈ 1.89 µM)
MIC (Staphylococcus aureus [42]): 0.625 µg/mL (≈ 0.943 µM)
MIC (Bacillus cereus [43]): 0.156 µg/mL (≈ 0.235 µM)

— ChEMBL document CHEMBL1142158, “Antibacterial activity and mechanism of action of a novel anilinouracil-fluoroquinolone hybrid compound” (Antimicrob Agents Chemother, 2007)
